Results taken from ChEMBL document CHEMBL3877295, “Discovery of novel 3-hydroxypicolinamides as selective inhibitors of HIV-1 integrase-LEDGF/p75 interaction” (Eur J Med Chem, 2017).

Legend:
[1] = test system: Human immunodeficiency virus 1; test: Antiviral activity against HIV1 3B infected in human MT4 cells assessed as reduction in virus-induced cytopathic effect by MTT assay; assay type: functional, cell-based; conditions: Human immunodeficiency virus 1, 3B
[2] = Cytotoxicity against human MT4 cells assessed as reduction in cell viability after 72 hrs by MTT assay; assay type: toxicity, cell-based
[3] = Inhibition of HIV1 His6-tagged integrase/FLAG-tagged LEDGF/p75 protein-protein interaction expressed in Escherichia coli BL21(DE3) preincubated with integrase for 30 mins followed by LEDGF/p75 addition measured after 60 mins by AlphaScreen assay
Method in brief: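 His6-integrase (300 nM final) preincubated with compound […] for 30 min at 4 °C. FLAG-LEDGF/p75 (300 nM final) added for 60 min at 4 °C. Ni-chelate donor and anti-FLAG acceptor beads (20 µg/mL each) added for 1 h at 30 °C, then acceptor emission read.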

[4] = Inhibition of HIV1 recombinant GST/His-tagged integrase strand transfer activity expressed in Escherichia coli BL21(DE3) using 5'-end 32P labeled linear 21-mer substrate preincubated for 30 mins followed by substrate addition measured after 1 hr by PAGE analysis; set-up: species or system Human immunodeficiency virus 1
Method in brief: (§1)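 Recombinant wild-type integrase (200 nM final) preincubated with inhibitor in 50 mM NaCl, 1 mM HEPES pH 7.5, 10% glycerol, 7.5 mM MnCl2, 0.1 mg/mL BSA. Substrate: 21-mer top strand 5'-labelled with [γ-32P]ATP by T4 polynucleotide kinase, kinase heat-killed at 95 °C for 15 min, annealed to 1.5-fold molar excess bottom strand, and spin-column cleaned.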

[5] = Therapeutic Index, ratio of CC50 for human MT4 cells to EC50 for HIV1 3B infected in human MT4 cells; assay type: cell-based; conditions: read-out: Ratio CC50/EC50
[6] = Inhibition of HIV1 recombinant GST/His-tagged integrase 3'-processing activity expressed in Escherichia coli BL21(DE3) assessed as reduction in 19-mer product using 5'-end 32P labeled linear 21-mer substrate preincubated for 30 mins followed by substrate addition measured after 1 hr by PAGE analysis; set-up: species or system Human immunodeficiency virus 1; method in brief: as §1
[7] = test system: Human immunodeficiency virus 1; test: Antiviral activity against HIV1 3B infected in human C8166 cells assessed as reduction in virus-induced cytopathic effect by MTT assay; assay type: functional, cell-based; conditions: Human immunodeficiency virus 1, 3B
[8] = Therapeutic Index, ratio of CC50 for human C8166 cells to EC50 for HIV1 3B infected in human C8166 cells; assay type: cell-based; conditions: read-out: Ratio CC50/EC50
[9] = Cytotoxicity against human C8166 cells assessed as reduction in cell viability after 72 hrs by MTT assay; assay type: toxicity, cell-based
[10] = Inhibition of HIV1 GST-tagged integrase and His6-tagged integrase mutant dimerization expressed in Escherichia coli BL21(DE3) after overnight incubation by AlphaScreen assay; set-up: species or system Human immunodeficiency virus 1

Row | SMILES | EC50 [1] [µM] | CC50 at 72 h [2] [µM] | IC50 [3] [µM] | IC50 [4] [µM] | selectivity ratio [5] | IC50 [6] [µM] | EC50 [7] [µM] | selectivity ratio [8] | CC50 at 72 h [9] [µM] | IC50 [10] [µM]
1 | O=c1oc2cccnc2c(=O)n1Cc1cccs1 | 69.9 | 363 | > 20 | > 20 | 5.2 | > 20 |  |  |  | 
2 | O=C(NCc1ccc(F)c(Cl)c1)c1ncccc1O |  |  | 4.2 | > 20 |  | > 20 | 19.2 | 16 | 310 | 
3 | O=C(NCc1ccc(F)cc1)c1ncccc1F |  |  | > 20 | > 20 |  | > 20 |  |  |  | 
4 | O=C(NCc1ccc(F)cc1)c1ncccc1O |  |  | 8.6 | > 20 |  | > 20 | 77.6 | 1.5 | 114 | 6.1
5 | CC(C)CCN(Cc1ccc(F)cc1)C(=O)c1ncccc1O | 68.6 | 268 | > 20 | > 20 | 3.9 | > 20 |  |  |  | 
6 | O=C(NCC1CCCCC1)c1ncccc1O |  |  | 19 | > 20 |  | > 20 | 66.2 | 2.1 | 137 | 
7 | O=C(NCc1ccco1)c1ncccc1O |  |  | 2.4 | > 20 |  | > 20 | 269 | 2.1 | 575 | 10
8 | O=C(NCc1ccc([N+](=O)[O-])cc1)c1ncccc1O |  |  | 4 | > 20 |  | > 20 | 26.4 | 4.8 | 127 | 
9 | CCCCN(Cc1ccc(F)cc1)C(=O)c1ncccc1O | > 330 | > 660 | 12 | > 20 |  | > 20 |  |  |  | 14
10 | Nc1ccc(CNC(=O)c2ncccc2O)cc1 |  |  | 1.7 | > 20 |  | > 20 | 260 | > 2.3 | > 596 | 4
11 | O=C(NCc1ccc(C(F)(F)F)cc1)c1ncccc1O |  |  | > 20 | > 20 |  | > 20 | 43.2 | < 1 | 31.4 | 
12 | O=C(NCc1cccc2ccccc12)c1ncccc1O |  |  | > 20 | > 20 |  | > 20 | 58.2 | 1.5 | 88.8 | 
13 | O=C(NCc1ccc(F)cc1)c1ccc(O)cn1 |  |  | > 20 | > 20 |  | > 20 |  |  |  | 
14 | O=C(NCc1ccc(F)cc1)c1nc(N2CCCCS2(=O)=O)c2cccnc2c1O |  |  |  | 0.0008 |  | 0.0054 | 0.00233 | 52800 | 123 | 
